Compounds with a hit are over-represented: about 4.3% of the library has one in this group of screens.
TAAR1 antagonist: antagonists of human TAAR1. Q96RJ0. CHO RD-HGA16 TAAR1, Fluo-8 calcium fluorescence, antagonist. inhibition, % at 3 µM. hit rate 1.5% among 360,000;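 active = inhibition above a per-plate cutoff, the mean inhibition of test compounds on that plate plus 3 SD, cut at about 49% in these data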;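 note: 0% = DMSO plus EC80 beta-PEA response and 100% = DMSO alone without agonist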
Target sequence (Q96RJ0 whole entry, looked up): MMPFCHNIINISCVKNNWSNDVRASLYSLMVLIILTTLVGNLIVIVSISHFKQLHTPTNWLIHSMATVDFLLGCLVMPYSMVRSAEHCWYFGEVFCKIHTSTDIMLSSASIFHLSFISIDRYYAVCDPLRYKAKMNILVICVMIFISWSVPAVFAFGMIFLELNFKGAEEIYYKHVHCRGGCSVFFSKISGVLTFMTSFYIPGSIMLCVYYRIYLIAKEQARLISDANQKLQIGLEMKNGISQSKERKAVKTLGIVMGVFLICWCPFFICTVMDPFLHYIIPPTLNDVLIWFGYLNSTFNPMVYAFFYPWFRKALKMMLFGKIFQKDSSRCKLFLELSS
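Material: RD-HGA16 CHO cells with stable hTAAR1 and Gα16; Dosing: single nominal final test compound concentration of 3 µM; Schedule: seeding 17-24 h prior, 75-min 37 °C, 30-min RT dye loading; Detection: kinetic Fluo-8 calcium fluorescence measurement; Measure: % inhibition from peak post-agonist over basal fluorescence ratio; Benchmarks: vehicle and agonist controls.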
CHO parental Ca: counter-screen: ATP calcium response change in parental CHO cells; hit rate 0.63% among 330,000; parental CHO-K1, ATP-induced calcium, Fluo-8 fluorescence; inhibition, % at 5.6 µM; AID 463079;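 active = inhibition above that plate's mean sample inhibition plus 3 SD, cut at about 26% in these data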;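 note: 0% = ATP-challenged DMSO wells and 100% = DMSO wells without ATP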
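Test system: untransfected parental CHO cell line. Compound: one dose, 5.6 µM nominal. Detection: intracellular calcium via Fluo-8 no-wash fluorescent dye. Measure: % inhibition. Benchmarks: ATP-challenged DMSO wells low, unchallenged DMSO wells high.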
TAAR1 agonist: agonists of human TAAR1; hit rate 0.99% among 360,000; activation, % at 3 µM; AID 624467; CHO RD-HGA16 TAAR1, Fluo-8 calcium fluorescence; vehicle wells 0%, saturating PEA agonist 100%;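 active = activation above the mean activation of all test compounds in the run plus 3 SD, cut at about 38% in these data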
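Test system: RD-HGA16 (CHO) cells co-expressing Gα16 and hTAAR1 / Benchmarks: DMSO vehicle as 0%, PEA at EC100 as 100% / Repeats: no replicates (n 1) / Measure: % activation from peak over basal fluorescence ratio, DMSO-to-PEA scaled / Timing: 17-24 h plating, Fluo-8 75 min 37 °C, 30 min RT / Technique: kinetic Fluo-8 calcium fluorescence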
OX1R antag-1: antagonists of human orexin 1 receptor | O43613 | CHO/OX1R cells, Fluo-8 calcium fluorescence, orexin A | inhibition, % at 5 µM | hit rate 0.43% among 330,000 | AID 434989;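 active = inhibition above its plate's threshold, mean inhibition of all tested compounds on the plate plus 3 SD, cut at about 37% in these data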;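 note: 0% = orexin A challenge wells and 100% = SB-334867-A antagonist wells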
Target sequence (O43613 whole entry, looked up): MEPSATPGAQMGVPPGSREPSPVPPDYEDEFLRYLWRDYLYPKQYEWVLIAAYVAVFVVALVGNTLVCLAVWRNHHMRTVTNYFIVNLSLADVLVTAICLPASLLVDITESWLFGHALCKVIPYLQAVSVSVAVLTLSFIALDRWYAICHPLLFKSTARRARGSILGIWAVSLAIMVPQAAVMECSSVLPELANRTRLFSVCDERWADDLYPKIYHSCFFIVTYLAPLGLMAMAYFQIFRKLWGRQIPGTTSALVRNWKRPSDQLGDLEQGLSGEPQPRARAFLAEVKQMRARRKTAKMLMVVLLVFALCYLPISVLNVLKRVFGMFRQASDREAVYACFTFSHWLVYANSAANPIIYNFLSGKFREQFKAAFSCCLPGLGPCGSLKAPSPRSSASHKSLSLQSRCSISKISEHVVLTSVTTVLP
GalR3 antag: human GalR3 antagonism | O60755 | HEK293 GalR3-CNG cAMP membrane potential fluorescence; galR3 body fused to GalR1 C-terminus | inhibition, % at 3 µM | hit rate 0.44% among 360,000 | AID 651719;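 active = inhibition above the screen-wide average plus 3 SD, cut at about 13% in these data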;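 note: forskolin and galanin both at EC90 stimulate the cells; cAMP rise reported by CNG channel membrane potential dye signal; 0% = forskolin plus galanin with DMSO and 100% = forskolin alone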
OX1R antag-2: antagonists of human orexin 1 receptor (OX1R); O43613; OX1R-expressing cells, FRET antagonist read-out; inhibition, % at 6.6 µM; hit rate 1.8% among 330,000; AID 485270; in the data active = inhibition mostly above about 38%, no sharp cut-off; inactive = mostly below about 40%;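 note: 0% = agonist challenge alone and 100% = reference antagonist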
* = called active by the depositor; . = no result given.

SMILES	TAAR1 antagonist	CHO parental Ca	TAAR1 agonist	OX1R antag-1	GalR3 antag	OX1R antag-2
CC(=O)C(=Cc1cccc(C#N)c1)C(=O)c1ccccc1	5.4	.	1.5	.	1.9	.
Cc1ncc(CO)c2c1Oc1nc(-c3ccccc3)nc(SCC(=O)N3CCOCC3)c1C2	23.3	-23.6	6.8	-5.8	-6.1	7.9
Cc1onc(-c2c(Cl)cccc2Cl)c1C(=O)N1CCc2ccccc21	-10.9	-16.6	0.5	21.3	-5.3	40.2*
COC(=O)c1c(-c2ccc(C)cc2)csc1NC(=O)Cc1ccc(OC)c(OC)c1	54.8*	.	4.3	.	-2.2	.
COc1ccc(-c2cc(C(=O)N3CCCC3)c3ccccc3n2)cc1	15.7	-21.4	7.2	-13.0	-6.4	-1.9
Cn1c(/C=C/c2cccc(Br)c2)nc2ccccc2c1=O	2.8	-34.1	4.0	25.0	-3.0	60.2*
NS(=O)(=O)c1ccc(CCn2c(=S)[nH]c3ccccc3c2=O)cc1	61.1*	-6.8	38.5*	-9.9	-8.2	5.9
COc1ccccc1S(=O)(=O)N(C)C[C@H]1OCc2cnnn2CCCC(=O)N([C@H](C)CO)C[C@@H]1C	-5.1	.	5.2	.	-0.1	.
CCCCNc1c(-c2ccc(OC)c(Sc3ccc(OC)cc3)c2)nc2ccccn12	.	45.1*	.	40.9	.	48.0
CCN(CC1COc2ccccc2O1)C(=O)c1ccc(Cl)c(S(=O)(=O)N2CC(C)OC(C)C2)c1 (stereo not drawn)	-15.3	-15.3	0.7	-10.6	-2.8	49.8*
NC(c1ccccc1)c1csc(Nc2ccc(C(=O)NCCO)cc2)n1 (stereo not drawn)	-12.7	.	3.0	.	-4.6	.
CCn1c(C)csc1=NC(=O)c1ccccc1	12.1	-3.3	2.9	-5.6	-3.0	75.7*
O=C(Nc1ccc(-c2noc(-c3cccs3)n2)cc1)c1cccnc1	55.9*	-0.4	17.2	3.7	0.1	61.1
O=C(Cc1ccc(Cl)cc1)Nc1ccc(Br)cc1	31.5	7.6	39.8*	-4.5	-4.8	-10.6
CCN(CC(=O)Nc1c(F)cccc1F)C(=O)CNC(=O)c1ccc(Br)o1	-2.3	-8.6	0.2	-22.5	-3.5	59.5*
Cc1ccc(NC(=O)c2ccc(NCCN)c([N+](=O)[O-])c2)cc1Cl	3.1	-3.0	2.7	-11.2	-5.6	9.6
CCOC(=O)C1=C(CC)Nc2ccccc2N=C1NC(=O)Nc1ccc(Cl)c(Cl)c1	42.6	63.7*	8.9	64.4*	-5.0	95.7*
O=C(Nc1ccc(F)cc1)Nc1ccc(S(=O)(=O)N2CCCC2)cc1	50.7*	9.3	48.1*	34.3	-7.0	3.9
Cn1cc(S(=O)(=O)NCCc2ccccc2)c(=O)n(C)c1=O	-14.0	-8.9	0.7	-16.5	-2.5	12.3
CC(=O)N1c2ccc(S(=O)(=O)N3CCC(C(=O)Nc4cccc(C(F)(F)F)c4)CC3)cc2CC1C (stereo not drawn)	10.3	55.1*	2.6	23.4	-8.9	11.4
O=C1COc2ccc(C(=O)COC(=O)c3ccc(F)cc3Cl)cc2N1	57.1*	-2.0	11.6	2.5	-4.9	3.9
Cc1onc(-c2c(Cl)cccc2Cl)c1C(=O)N1CCOCC1	19.8	-0.7	-0.8	-1.2	-9.1	5.1
COc1ccc(CCN2CC(C(=O)NCCCc3ccncc3)CCC2=O)cc1 (stereo not drawn)	-5.8	.	0.9	.	1.5	.
Cc1ccc(-c2nn(-c3ccccc3)cc2C(=O)O)o1	.	-4.9	.	5.6	.	7.4
CNC(=O)COC(=O)/C=C/c1ccco1	-20.8	-13.3	12.6	-19.4	-0.1	9.6
SMILES	TAAR1 antagonist	CHO parental Ca	TAAR1 agonist	OX1R antag-1	GalR3 antag	OX1R antag-2
CNc1ncnc2c1ncn2[C@H]1CN(Cc2ccc(-c3ccccc3)cc2)C[C@@H](CO)O1	0.2	.	6.2	.	1.6	.
N#C/C(=C\c1ccc(C(=O)O)cc1)c1ccccn1	-0.9	-5.5	3.7	-14.5	-2.9	23.1
O=C(NCc1ccccc1Cl)c1ccccc1CCc1ccccc1	38.9	65.6*	4.5	23.3	-1.7	50.4*
CC1(C(=O)NS(=O)(=O)Cc2cccc(Cl)c2)CCN1C(=O)CCc1cccs1 (stereo not drawn)	-16.4	.	0.3	.	-8.4	.
O=C(N[C@H](C(=O)N1CCC[C@H]1C(=O)NCc1ccccc1)C1CCCCC1)c1ccc(Cl)c(Cl)c1	-26.0	.	-1.4	.	-8.1	.
CC(C)n1nnnc1C1c2ccccc2C(=O)N1CCc1c[nH]c2ccccc12 (stereo not drawn)	1.7	.	1.5	.	-7.2	.
CN(c1ccc(OCC(=O)OCC(=O)Nc2ccc(F)cc2)cc1)S(=O)(=O)c1ccc(Cl)cc1	38.8	-7.1	5.3	3.0	4.6	19.7
CCOC(=O)c1cc(S(=O)(=O)Nc2ccc(F)cc2F)cn1C	-34.1	-5.5	1.9	-4.9	-6.4	4.4
Nc1cccc(-c2cn(-c3cc4cc(C#CC5(O)CCCCC5)ccc4oc3=O)nn2)c1	57.8*	-15.1	29.7	7.0	-2.5	9.4
CN1CCN(S(=O)(=O)c2ccc(C(=O)Nc3ccccc3)cc2)CC1	-19.5	-5.9	2.9	0.6	-6.6	-1.5
CCOC(=O)/C(C#N)=C/c1c[nH]c2ccccc12	2.7	-4.3	-0.8	-5.2	-2.8	51.2*
CC1(C(=O)NCc2cccc3ccccc23)CCN1C(=O)Cc1ccc(-c2ccccc2)cc1 (stereo not drawn)	48.6*	.	3.9	.	-2.0	.
COc1ccc(CCC(=O)OCC(=O)c2c(N)n(CC(C)C)c(=O)n(C)c2=O)cc1	28.5	43.9*	7.7	24.0	-2.5	40.7
Cc1ccccc1Cn1cc(NC(=O)c2cc(-c3ccco3)on2)cn1	-24.5	-5.7	2.5	-6.1	-2.9	1.8
O=C(NCC1CCCCC1)c1cc(S(=O)(=O)N2CCOCC2)ccc1F	-25.7	-16.8	39.3*	-28.5	-2.2	7.2
Cc1[nH]c2ccccc2c1C(=O)COC(=O)c1ccccc1O	65.1*	3.5	11.5	27.0	-4.2	21.3
O=[N+]([O-])c1cc(Br)c2nsnc2c1N1CCOCC1	1.0	-9.1	3.3	-14.6	-3.3	28.8*
COc1ccc(NC(=O)c2cc(-c3sc(NC(=O)c4ccccc4)nc3C)n(CCO)n2)cc1	11.7	.	5.2	.	-5.2	.
O=C(O)c1ccccc1NC(=O)c1cc(-c2ccccc2)nc2ccccc12	15.9	-16.9	8.1	-25.0	-8.5	57.3*
COc1ccc(NC(=O)c2cc(C3CCCCN3S(=O)(=O)Cc3ccccc3)on2)c(C)c1 (stereo not drawn)	0.4	.	-0.6	.	-3.1	.

Screens from PubChem.
